Laboratory results published in PubChem BioAssay AID1885 (Broad Institute, 2009).
About 4,400 (1.5%) of roughly 300,000 compounds were called active.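 How the source made its calls: active means mean inhibition across valid replicates above about 55% (limit read from the data); inconclusive means mean below that limit but half or more replicates reach it; inactive means mean below it, under half of replicates reach it.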 This excerpt belongs to a sample that is enriched for actives.

Assay: Trypanosoma cruzi replication blockers in host cells – luminescence, NIH3T3 host cells, primary screen (AID 1885);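 further: signal also drops with host cell toxicity which is not excluded here; 0% = plate median of DMSO wells and 100% = zero luminescence signal; higher percent means less beta-gal luminescence so fewer parasites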
Details: T. cruzi beta-gal in NIH3T3, luminescence, 90 h; hits give high values; concentration not given here
How it was run: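 Assay system: NIH/3T3 host cells with β-galactosidase reporter T. cruzi; input: 5,000 host fibroblasts per well; compound: single 50 nL compound addition per well in DMSO; timing: ≥90 h infection period, 3 h prior cell attachment; measured by: GalScreen β-gal luminescence, detergent lysis, 60 min; evaluation: percent inhibition of parasite-derived β-gal signal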

| SMILES | inhibition |
| --- | --- |
| O=C(Nc1ccc(OC(F)(F)F)cc1)c1ccc2c(c1)no[n+]2[O-] | 34.6% (inactive) |
| COc1ccc(C)cc1S(=O)(=O)Nc1cc2c3c(c1)CCC(=O)N3CCC2 | -2.17% (inactive) |
| Cc1ccc(OCCCCN2CCCCC2)c(Br)c1 | 54.8% (active) |
| O=C(Nc1ccc(C(=O)O)cc1)/C(=C\c1ccccc1)NC(=O)c1ccc(Br)cc1 | -8.09% (inactive) |
| Cc1nnc(SCC(=O)N/N=C/c2cn(-c3ccccc3)nc2-c2ccc(F)cc2)n1-c1ccccc1 | -11.7% (inactive) |
| COc1ccc(C2CC(c3ccccc3)=NN2C(=O)c2ccc(Cl)c([N+](=O)[O-])c2)cc1 (configuration not stated) | 54.8% (active) |
| Oc1ccc(CN2CCN(c3ncccn3)CC2)cc1 | -5.02% (inactive) |
| COc1cccc2sc(N(CCCN(C)C)C(=O)CCS(=O)(=O)c3ccccc3)nc12 | -2.98% (inactive) |
| CCc1noc(C)c1C(=O)Nc1nc(-c2ccccc2)cs1 | 6.55% (inactive) |
| CCOC(=O)C[C@H]1c2ccc(C(F)(F)F)cc2S(=O)(=O)N1c1ccccc1 | -7.83% (inactive) |
| CC(=O)Nc1cccc(NC(=O)c2ccc3c(c2)CCN3S(C)(=O)=O)c1 | -5.53% (inactive) |
| Cc1ccc(N=C2SCCCN2C(=O)c2cccc(N3C(=O)CCC3=O)c2)cc1Cl | 35.8% (inactive) |
| CC1CCCCN1S(=O)(=O)c1ccc(S(=O)(=O)N(CC(=O)Nc2ccccc2)Cc2cccs2)cc1 (configuration not stated) | 57.2% (active) |
| CC(C)CN(C(=O)Cn1c(=O)cnc2ccccc21)C1CCS(=O)(=O)C1 (configuration not stated) | 11% (inactive) |
| Cc1ccc(N2CC(C(=O)Nc3cc(Cl)ccc3-n3cncn3)CC2=O)cc1 (configuration not stated) | -5.75% (inactive) |
| COc1ccc(C(=O)COC(=O)COc2ccc(C)c(C)c2)cc1 | 4.19% (inactive) |
| Cc1ncn(C23CC4CC(CC(O)(C4)C2)C3)n1 | 5.6% (inactive) |
| Clc1ccc(C[n+]2cc(-c3ccccc3)n3c2CCC3)cc1 | 27.8% (inactive) |
| COc1ccccc1CC(NC(C)=O)C(=O)NC1CCN(C(=O)Nc2ccccc2Cl)CC1 (configuration not stated) | -13.9% (inactive) |
| COc1ccc(CN2CCCC(C(=O)N3CCCCC3)C2)cc1 (configuration not stated) | 27.2% (inactive) |
| O=C1CN(C(=O)c2cc(F)cc(F)c2)c2ccccc2N1 | -7.57% (inactive) |
| COc1ccc(NS(=O)(=O)c2cc(NC(=O)/C=C/c3cc(OC)c(OC)c(OC)c3)ccc2N2CCCCC2)cc1 | 54.8% (active) |
| NC(=O)c1ccc(NC(=O)COC(=O)c2c3c(nc4ccccc24)/C(=C\c2ccc4c(c2)OCO4)CCC3)cc1 | 69.5% (active) |
| CC12CCC(=O)N1C(C(=O)Nc1ccc(F)c(F)c1F)CS2 (configuration not stated) | -7.75% (inactive) |
| Cc1ccc2nc(SCC(=O)N3CC(C)OC(C)C3)nc(=O)n2c1 (configuration not stated) | -6.75% (inactive) |
| CSc1nc2ccccc2cc1/C=C(\C#N)c1ccc(Cl)cc1Cl | 4.89% (inactive) |
| COc1c(C(=O)N2CCCC2)ccc2ccccc12 | -11.3% (inactive) |
